INS-1E ATP HTS = INS-1E beta cell protection from cytokine death. 20,000 tested, 0.1% active. AID 488910. protection from cytokine-induced ATP loss, % at 10 µM. INS-1E cytokine-induced death, ATP luminescence, 48 h; normalised: neutral wells 0, positive control 100;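 active = mean replicate protection from cytokine-induced ATP loss at least 50% and at least 75% of replicates each reaching 50%; inconclusive = meets only one of the two criteria, mean or replicate share; inactive = fails both the mean and replicate share criteria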
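Assay system: INS-1E rat insulinoma cells. Amount: 8000 cells per well. Medium: phenol-red-free RPMI with 5% fetal bovine serum. Reagent: IL-1β, TNF-α and IFN-γ cytokine mix. Doses: one compound concentration, pin transfer. Schedule: 48 h co-treatment, 10 min post-lysis read. Detection: CellTiter-Glo luminescence measuring cellular ATP.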
YB-1 expr inh = YB-1 expression inhibition; U2OS, qRT-PCR YB-1 vs CDIP delta delta Cp, 16 h; stronger effect = higher value; zero = DMSO, each unit about twofold; AID 434959; 30,000 tested, 0.37% active; delta delta Cp (YB-1 minus CDIP) (no concentration beside the values);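 active = delta delta Cp rounded down to an integer at or above 3, about 3 SD of DMSO wells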;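 also: higher means less YB-1 transcript or more CDIP transcript relative to DMSO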
T cruzi intra = blocks T. cruzi growth inside host cells; intracellular Trypanosoma cruzi in host cells, plate reader; activity score (inhibition), % at 5.01 µM; 22,000 tested, 4.9% active; AID 651903; in the data active = activity score above about 55%; inconclusive = no clear call, values can overlap the other calls;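 also: parasites and compound incubated about four days before reading; 0% = median of neutral control wells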
* marks the source's active call; other numbers are inactive results. Many of the other results were omitted from the sample, so hits are more common in it than they were.

How did C[C@@H]1CN([C@@H](C)CO)C(=O)c2cc(NC(=O)Nc3cccc4ccccc34)ccc2O[C@@H]1CN(C)Cc1ccc(C(F)(F)F)cc1 do in these assays?
YB-1 expr inh: 0.13; T cruzi intra: 59*

What do the screens show for `Cc1ccc(OC(=O)N(C)C[C@H]2OCc3cn(nn3)CCCC(=O)N([C@@H](C)CO)C[C@@H]2C)cc1`?
INS-1E ATP HTS: -3; YB-1 expr inh: 0.067; T cruzi intra: -20

What do the screens show for `C[C@H]1CN([C@@H](C)CO)C(=O)c2cccc(NC(=O)c3ccc(-c4nccs4)cc3)c2O[C@@H]1CN(C)Cc1ccc(C(=O)Nc2ccccc2N)cc1`?
INS-1E ATP HTS: 25; YB-1 expr inh: -0.023; T cruzi intra: 75*

How did C[C@@H]1CN([C@@H](C)CO)C(=O)Cc2cc(NC(=O)Nc3ccc(F)cc3)ccc2O[C@@H]1CN(C)C(=O)Nc1ccc(F)cc1 do in these assays?
INS-1E ATP HTS: 2; YB-1 expr inh: 0.18; T cruzi intra: -6

How did Cc1noc(C)c1NC(=O)Nc1cccc2c1O[C@@H](CN(C)Cc1ccc(C(F)(F)F)cc1)[C@H](C)CN([C@@H](C)CO)C2=O do in these assays?
INS-1E ATP HTS: -7; YB-1 expr inh: 0.12; T cruzi intra: 18

Results for Cc1ccc(S(=O)(=O)Nc2ccc3c(c2)C(=O)N([C@@H](C)CO)C[C@@H](C)[C@@H](CN(C)CC2CC2)O3)cc1 ?
INS-1E ATP HTS: 2; YB-1 expr inh: -0.58; T cruzi intra: -11

What do the screens show for `C[C@H]1CN([C@@H](C)CO)C(=O)c2cc(N(C)C)ccc2O[C@H]1CN(C)Cc1ccc(C(=O)Nc2ccccc2N)cc1`?
INS-1E ATP HTS: 6; YB-1 expr inh: -0.4; T cruzi intra: 17

How did C[C@@H]1CN([C@H](C)CO)C(=O)c2cccc(NC(=O)c3ccc(-c4nccs4)cc3)c2O[C@H]1CN(C)Cc1ccc(C(=O)Nc2ccccc2N)cc1 do in these assays?
INS-1E ATP HTS: 3; YB-1 expr inh: -0.66; T cruzi intra: 44

How did Cc1ccc(S(=O)(=O)N(C)C[C@H]2Oc3ccc(NC(=O)Nc4cccc5ccccc45)cc3CC(=O)N([C@@H](C)CO)C[C@H]2C)cc1 do in these assays?
INS-1E ATP HTS: -5; YB-1 expr inh: 0.14; T cruzi intra: 67*

What do the screens show for `C[C@@H]1CN([C@@H](C)CO)C(=O)Cc2cc(NC(=O)Nc3ccc4c(c3)OCO4)ccc2O[C@@H]1CN(C)Cc1ccc(C(=O)Nc2ccccc2N)cc1`?
INS-1E ATP HTS: -15; YB-1 expr inh: -0.16; T cruzi intra: 67*

How did C[C@@H]1CCCCO[C@@H](CN(C)C(=O)Nc2ccc(C(F)(F)F)cc2)[C@@H](C)CN([C@H](C)CO)C(=O)c2cc(NC(=O)Nc3ccc(F)cc3)ccc2O1 do in these assays?
INS-1E ATP HTS: -14; YB-1 expr inh: -0.14; T cruzi intra: 71*

What do the screens show for `CC(C)NC(=O)Nc1ccc2c(c1)C(=O)N([C@@H](C)CO)C[C@H](C)[C@H](CN(C)Cc1ccc(C(=O)Nc3ccccc3N)cc1)O2`?
INS-1E ATP HTS: -12; YB-1 expr inh: 1.3; T cruzi intra: inconclusive

Results for COc1ccc(S(=O)(=O)N(C)C[C@@H]2Oc3ccc(NC(=O)c4ccncc4)cc3C(=O)N([C@H](C)CO)C[C@H]2C)cc1 ?
INS-1E ATP HTS: -6; YB-1 expr inh: 0.21; T cruzi intra: -3

Results for C[C@@H]1CN([C@H](C)CO)C(=O)c2cccc(NS(C)(=O)=O)c2O[C@H]1CN(C)Cc1ccncc1 ?
INS-1E ATP HTS: 3; YB-1 expr inh: -0.048; T cruzi intra: -28

Results for C[C@@H]1O[C@@H](Oc2ccc(-c3coc4cc(O[C@@H]5O[C@@H](C)[C@H](O)[C@@H](O)[C@H]5O)cc(O)c4c3=O)cc2)[C@H](O)[C@H](O)[C@H]1O ?
YB-1 expr inh: -0.47

How did C[C@@H]1CN([C@H](C)CO)C(=O)c2cc(N(C)C)ccc2O[C@@H]1CN(C)Cc1ccc(C(=O)Nc2ccccc2N)cc1 do in these assays?
INS-1E ATP HTS: 63*; YB-1 expr inh: -0.32; T cruzi intra: 71*

What do the screens show for `COc1ccc(CN(C)C[C@@H]2Oc3ccc(NS(=O)(=O)c4ccc(F)cc4)cc3C(=O)N([C@@H](C)CO)C[C@H]2C)cc1`?
INS-1E ATP HTS: -13; YB-1 expr inh: -0.017; T cruzi intra: 9

Results for CC(C)NC(=O)Nc1cccc2c1O[C@@H](CN(C)C(=O)Nc1ccc3c(c1)OCO3)[C@@H](C)CN([C@@H](C)CO)C2=O ?
INS-1E ATP HTS: 15; YB-1 expr inh: 0.25; T cruzi intra: -10

Results for C[C@H](CO)N1C[C@H](C)[C@H](CN(C)Cc2ccc(C(=O)Nc3ccccc3N)cc2)Oc2ccc(NC(=O)Nc3ccc(F)cc3)cc2CC1=O ?
INS-1E ATP HTS: 31; YB-1 expr inh: 0.27; T cruzi intra: 66*

Results for C[C@H](CO)N1C[C@H](C)[C@@H](CN(C)Cc2ccc(Cl)c(Cl)c2)Oc2ccc(NS(=O)(=O)c3ccc(Cl)cc3)cc2C1=O ?
INS-1E ATP HTS: -6; YB-1 expr inh: 0.12; T cruzi intra: 64*

What do the screens show for `C[C@@H]1CN([C@H](C)CO)C(=O)c2cccc(NC(=O)NC3CCCCC3)c2O[C@@H]1CN(C)Cc1ccc(Oc2ccccc2)cc1`?
INS-1E ATP HTS: -55; YB-1 expr inh: -0.49; T cruzi intra: 64*

How did C[C@H](CO)N1C[C@H](C)[C@H](CN(C)C)Oc2c(NC(=O)CCCCCC(=O)Nc3ccccc3N)cccc2C1=O do in these assays?
INS-1E ATP HTS: 17; YB-1 expr inh: -0.29; T cruzi intra: -56

What do the screens show for `C[C@H](CO)N1C[C@H](C)[C@H](CN(C)Cc2ccc(C(F)(F)F)cc2)Oc2ccc(NS(=O)(=O)c3cn(C)cn3)cc2CC1=O`?
INS-1E ATP HTS: -3; YB-1 expr inh: -0.35; T cruzi intra: 8

How did Cc1noc(C)c1S(=O)(=O)Nc1ccc2c(c1)C(=O)N([C@H](C)CO)C[C@@H](C)[C@@H](CN(C)Cc1ccc(C(F)(F)F)cc1)O2 do in these assays?
INS-1E ATP HTS: -8; YB-1 expr inh: 0.054; T cruzi intra: -1

Results for Cc1ccc(S(=O)(=O)Nc2ccc3c(c2)CC(=O)N([C@H](C)CO)C[C@@H](C)[C@@H](CN(C)Cc2ccc(Oc4ccccc4)cc2)O3)cc1 ?
INS-1E ATP HTS: -22; YB-1 expr inh: 0.095; T cruzi intra: 65*

How did C[C@@H]1CN([C@H](C)CO)C(=O)Cc2cc(NC(=O)Cc3cn(C)c4ccccc34)ccc2O[C@@H]1CN(C)Cc1ccc2c(c1)OCO2 do in these assays?
INS-1E ATP HTS: -21; YB-1 expr inh: 0.24; T cruzi intra: inconclusive

How did COc1ccc(CN(C)C[C@@H]2OCCCC[C@@H](C)Oc3ccc(NS(=O)(=O)c4ccc(Cl)cc4)cc3C(=O)N([C@H](C)CO)C[C@@H]2C)cc1 do in these assays?
INS-1E ATP HTS: -15; YB-1 expr inh: 0.23; T cruzi intra: 16

Results for Cc1ccc(S(=O)(=O)Nc2cccc3c2O[C@@H](CN(C)C(=O)Nc2cccc4ccccc24)[C@H](C)CN([C@H](C)CO)C3=O)cc1 ?
INS-1E ATP HTS: 3; YB-1 expr inh: -0.05; T cruzi intra: -26

What do the screens show for `C[C@@H]1CN([C@H](C)CO)C(=O)c2cc(N(C)C)ccc2O[C@@H]1CN(C)C(=O)Nc1ccc(C(F)(F)F)cc1`?
INS-1E ATP HTS: -8; YB-1 expr inh: -0.39; T cruzi intra: -4

How did C[C@@H]1CN([C@@H](C)CO)C(=O)Cc2cc(NC(=O)Nc3ccccc3)ccc2O[C@@H]1CN(C)Cc1ccc(C(=O)Nc2ccccc2N)cc1 do in these assays?
INS-1E ATP HTS: -14; YB-1 expr inh: -0.14; T cruzi intra: inconclusive

From PubChem BioAssay
